# Non-standard residues stand in square brackets, D forms with d. Residues, ends and D or L forms follow the SMILES beside them. 3Thi = N[C@@H](Cc1ccsc1)C(=O)O; Sar = CNCC(=O)O
# Tests used:
# Format in all cases: functional
# [1] = system: Rattus norvegicus; experiment: In vivo angiotensin II like activity was measured in rat blood pressure assay expressed as percent activity relative to A II
# [2] = system: Rattus norvegicus; experiment: In vivo agonist angiotensin II like activity was measured in rat blood pressure increase by a 1 ug iv injection
# Method in brief: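 Rat blood pressure in vivo. Residual AII-like activity read as the pressor rise (mmHg) after a 1-μg intravenous bolus of compound. Mean of at least five tests with standard error.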
# [3] = organism: Oryctolagus cuniculus; experiment: In vitro agonist angiotensin II like activity was measured in the rabbit aorta strip assay
# Method in brief: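 Isolated rabbit aortic strips in vitro. Agonist (AII-like) activity expressed as percent of the activity of AII.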
# [4] = system: Rattus norvegicus; experiment: Antagonist activity ID50 was measured in vivo in the rat blood pressure assay
# Method in brief: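 Rat blood pressure in vivo, 250-g rats, compound given by infusion. AII dose-response curves measured before and during the infusion. ID50 expressed as ng/rat per min. Mean of at least five tests with standard error.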
Structure (SMILES),Activity [1],BP increase [2],Activity [3],ID50 [4]
CC[C@H](C)[C@H](NC(=O)[C@H](Cc1ccc(O)cc1)NC(=O)[C@@H](NC(=O)[C@@H](N)CCCCN=C(N)N)C(C)C)C(=O)N[C@@H](Cc1c[nH]cn1)C(=O)N1CCC[C@H]1C(=O)N[C@@H](Cc1ccccc1)C(=O)O,2.07%,,,
CC[C@H](C)[C@H](NC(=O)[C@@H]1CCCN1C(=O)[C@H](Cc1c[nH]cn1)NC(=O)[C@@H](NC(=O)[C@H](Cc1ccc(O)cc1)NC(=O)[C@@H](NC(=O)[C@@H](C)N)C(C)C)[C@@H](C)CC)C(=O)O,,5 mmHg,0%,100 ng min-1 rat-1
CC[C@H](C)[C@H](NC(=O)[C@@H]1CCCN1C(=O)[C@H](Cc1c[nH]cn1)NC(=O)[C@@H](NC(=O)[C@H](Cc1ccc(O)cc1)NC(=O)[C@@H](NC(=O)[C@H](N)CCCN=C(N)N)C(C)C)[C@@H](C)CC)C(=O)O,,5 mmHg,0%,100 ng min-1 rat-1
CC[C@H](C)[C@H](NC(=O)[C@@H]1CCCN1C(=O)[C@H](Cc1c[nH]cn1)NC(=O)[C@@H](NC(=O)[C@H](Cc1ccc(O)cc1)NC(=O)[C@@H](NC(=O)[C@@H](CCCN=C(N)N)NC(=O)CNC)C(C)C)[C@@H](C)CC)C(=O)O,,10 mmHg,0%,100 ng min-1 rat-1
CC[C@H](C)[C@H](NC(=O)[C@@H]1CCCN1C(=O)[C@H](Cc1c[nH]cn1)NC(=O)[C@@H](NC(=O)[C@H](Cc1ccc(O)cc1)NC(=O)[C@@H](NC(=O)[C@@H](CCCCN)NC(=O)CNC)C(C)C)[C@@H](C)CC)C(=O)O,,12.5 mmHg,0%,50 ng min-1 rat-1
CC[C@@H](N)C(=O)N[C@H](C(=O)N[C@@H](Cc1ccc(O)cc1)C(=O)N[C@H](C(=O)N[C@@H](Cc1c[nH]cn1)C(=O)N1CCC[C@H]1C(=O)N[C@@H](Cc1ccccc1)C(=O)O)[C@@H](C)CC)C(C)C,22%,,,
CC[C@H](C)[C@H](NC(=O)[C@@H]1CCCN1C(=O)[C@H](Cc1c[nH]cn1)NC(=O)[C@@H](NC(=O)[C@H](Cc1ccc(O)cc1)NC(=O)[C@@H](NC(=O)[C@@H](C)NC)C(C)C)[C@@H](C)CC)C(=O)O,,10 mmHg,0%,25 ng min-1 rat-1
CC[C@H](C)[C@H](NC(=O)[C@@H]1CCCN1C(=O)[C@H](Cc1c[nH]cn1)NC(=O)[C@@H](NC(=O)[C@H](Cc1ccc(O)cc1)NC(=O)[C@@H](NC(=O)[C@H](CCCN=C(N)N)NC(=O)CNC)C(C)C)[C@@H](C)CC)C(=O)O,,10.2 mmHg,0%,10 ng min-1 rat-1
CC[C@H](C)[C@H](NC(=O)[C@H](Cc1ccc(O)cc1)NC(=O)[C@@H](NC(=O)[C@H](C)NC(=O)[C@@H](N)CC(=O)O)C(C)C)C(=O)N[C@@H](Cc1c[nH]cn1)C(=O)N1CCC[C@H]1C(=O)N[C@@H](Cc1ccccc1)C(=O)O (H-DAVYIHPF-OH),7.7%,,,
CC[C@H](C)[C@H](NC(=O)[C@@H]1CCCN1C(=O)[C@H](Cc1ccccc1)NC(=O)[C@@H](NC(=O)[C@H](Cc1ccc(O)cc1)NC(=O)[C@@H](NC(=O)[C@H](CCCN=C(N)N)NC(=O)CNC)C(C)C)[C@@H](C)CC)C(=O)O (H-[Sar]RVYIFPI-OH),,10 mmHg,0%,100 ng min-1 rat-1
CC[C@H](C)[C@H](NC(=O)[C@@H]1CCCN1C(=O)[C@H](Cc1c[nH]c2ccccc12)NC(=O)[C@@H](NC(=O)[C@H](Cc1ccc(O)cc1)NC(=O)[C@@H](NC(=O)[C@H](CCCN=C(N)N)NC(=O)CNC)C(C)C)[C@@H](C)CC)C(=O)O (H-[Sar]RVYIWPI-OH),,7.5 mmHg,0%,100 ng min-1 rat-1
CC[C@H](C)[C@H](NC(=O)[C@@H]1CCCN1C(=O)[C@H](Cc1ccsc1)NC(=O)[C@@H](NC(=O)[C@H](Cc1ccc(O)cc1)NC(=O)[C@@H](NC(=O)[C@H](CCCN=C(N)N)NC(=O)CNC)C(C)C)[C@@H](C)CC)C(=O)O (H-[Sar]RVYI[3Thi]PI-OH),,12.5 mmHg,0%,100 ng min-1 rat-1
CC[C@H](C)[C@H](NC(=O)[C@@H]1CCCN1C(=O)[C@H](Cc1c[nH]cn1)NC(=O)[C@@H](NC(=O)[C@H](Cc1ccc(O)cc1)NC(=O)[C@@H](NC(=O)CN(C)C(=O)CNC)C(C)C)[C@@H](C)CC)C(=O)O (H-[Sar][Sar]VYIHPI-OH),,8.5 mmHg,0%,150 ng min-1 rat-1

# — ChEMBL document CHEMBL1124220 (J Med Chem, 1988)
